{
  "source": "ChEMBL document CHEMBL2069280",
  "about": "“Synthesis and evaluation of sulfonylnitrophenylthiazoles (SNPTs) as thyroid hormone receptor-coactivator interaction inhibitors” (J Med Chem, 2012)",
  "data": [
    {"assay": "(§1) Permeability of compound by PAMPA at pH 7.4", "format": "ADME", "conditions": "not given", "in_short": "(§2)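 Parallel artificial membrane permeation assay at pH 7.4, read as permeability in 10^-6 cm/s. Mean of a single triplicate experiment.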", "units": {"permeability": "×10⁻⁶ cm/s"}, "values": [
      {"smiles": "CS(=O)(=O)c1ccc(C(=O)OCC(=O)NC23CC4CC(CC(C4)C2)C3)cc1[N+](=O)[O-]", "permeability": 167},
      {"smiles": "CCCN(C(=O)c1csc(-c2ccc(S(C)(=O)=O)c([N+](=O)[O-])c2)n1)c1ccccc1", "permeability": 1620},
      {"smiles": "Cc1nc(-c2ccc(S(C)(=O)=O)c([N+](=O)[O-])c2)sc1C(=O)N1CCC(C)CC1", "permeability": 912},
      {"smiles": "Cc1nc(-c2ccc(S(C)(=O)=O)c([N+](=O)[O-])c2)sc1C(=O)N1CC2(C)CC1CC(C)(C)C2", "note": "(centres undefined)", "permeability": 1420},
      {"smiles": "CC1Cc2ccccc2N1C(=O)c1sc(-c2ccc(S(C)(=O)=O)c([N+](=O)[O-])c2)nc1C(F)(F)F", "note": "(centres undefined)", "permeability": 43},
      {"smiles": "CS(=O)(=O)c1ccc(-c2nc(C(F)(F)F)c(C(=O)N3CCc4ccccc4C3)s2)cc1[N+](=O)[O-]", "permeability": 84},
      {"smiles": "CN(Cc1ccccc1F)C(=O)c1sc(-c2ccc(S(C)(=O)=O)c([N+](=O)[O-])c2)nc1C(F)(F)F", "permeability": 221},
      {"smiles": "CN(Cc1ccccc1)C(=O)c1sc(-c2ccc(S(C)(=O)=O)c([N+](=O)[O-])c2)nc1C(F)(F)F", "permeability": 1500},
      {"smiles": "CS(=O)(=O)c1ccc(-c2nc(C(F)(F)F)c(C(=O)N3CCCCC3)s2)cc1[N+](=O)[O-]", "permeability": 791},
      {"smiles": "CS(=O)(=O)c1ccc(-c2ncc(C(=O)N3CCCCC3)s2)cc1[N+](=O)[O-]", "permeability": 287},
      {"smiles": "CS(=O)(=O)c1ccc(-c2nc(-c3ccccc3)c(C(=O)N3CCCCC3)s2)cc1[N+](=O)[O-]", "permeability": 971},
      {"smiles": "CCc1nc(-c2ccc(S(C)(=O)=O)c([N+](=O)[O-])c2)sc1C(=O)N1CCCCC1", "permeability": 657},
      {"smiles": "CS(=O)(=O)c1ccc(-c2ncc(C(=O)NC34CC5CC(CC(C5)C3)C4)s2)cc1[N+](=O)[O-]", "permeability": 379},
      {"smiles": "Cc1nc(-c2ccc(S(C)(=O)=O)c([N+](=O)[O-])c2)sc1C(=O)N1CCCCC1", "permeability": 280},
      {"smiles": "CC1(C)CC2CC(C)(CN2C(=O)c2sc(-c3ccc(S(C)(=O)=O)c([N+](=O)[O-])c3)nc2C(F)(F)F)C1", "note": "(centres undefined)", "permeability": 8},
      {"smiles": "CCc1nc(-c2ccc(S(C)(=O)=O)c([N+](=O)[O-])c2)sc1C(=O)N1CC2(C)CC1CC(C)(C)C2", "note": "(centres undefined)", "permeability": 949},
      {"smiles": "CN(Cc1cccc(F)c1)C(=O)c1sc(-c2ccc(S(C)(=O)=O)c([N+](=O)[O-])c2)nc1C(F)(F)F", "permeability": 271},
      {"smiles": "CN(Cc1cccc(F)c1)C(=O)c1cnc(-c2ccc(S(C)(=O)=O)c([N+](=O)[O-])c2)s1", "permeability": 1030}
    ]},
    {"assay": "as §1", "format": "ADME", "conditions": "read-out: permeability", "in_short": "as §2", "units": {"Papp": "×10⁻⁶ cm/s"}, "values": [
      {"smiles": "CC1CCN(C(=O)c2sc(-c3ccc(S(C)(=O)=O)c([N+](=O)[O-])c3)nc2C(F)(F)F)CC1", "Papp": 702}
    ]}
  ]
}
